# Assay results from different studies.
# Protocols differ between the studies behind these lines.
# Target: Uncharacterized serine/threonine-protein kinase SBK3 (SBK3, Homo sapiens, UniProt P0C264)
# Residues used in one study (P0C264 1-359): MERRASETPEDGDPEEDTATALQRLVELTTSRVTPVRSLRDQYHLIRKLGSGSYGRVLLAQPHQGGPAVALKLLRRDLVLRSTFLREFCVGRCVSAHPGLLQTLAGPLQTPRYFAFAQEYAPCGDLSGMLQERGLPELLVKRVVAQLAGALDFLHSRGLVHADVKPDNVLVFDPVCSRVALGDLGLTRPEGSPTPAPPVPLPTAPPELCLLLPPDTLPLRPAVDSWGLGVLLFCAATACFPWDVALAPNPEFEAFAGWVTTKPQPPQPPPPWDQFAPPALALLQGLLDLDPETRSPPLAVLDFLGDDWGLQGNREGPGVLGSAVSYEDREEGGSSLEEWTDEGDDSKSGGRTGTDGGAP
SMILES,test,setting,remaining binding [%]
O=C(c1ccc(Nc2ncc(Cl)c(-c3ccc(Cl)s3)n2)cc1)N1CCC(N2CCCC2)CC1,"binding, competition with immobilised ligand",1 µM,62
N[C@@H]1CCN(c2nccc(-c3cnn4ncccc34)n2)C1,binding,1 µM,100
COCCOc1nc(-c2ccc(Cl)nc2)nc2c1CN(C(=O)c1ncn3ccccc13)CC2,"cell-free assay, competition with immobilised ligand",0.1 µM,100
FC(F)(F)Oc1cccc(-c2cnc3ccc(-c4ccncc4)nn23)c1,"binding, competition with immobilised ligand",5 µM,100
Cc1cnn2ncc(-c3ccnc(N(C)C)n3)c2c1,binding,1 µM,26
COc1ncc2cc3ccccc3nc2c1C#N,"cell-free assay, competition with immobilised ligand",5 µM,100
Cc1nc(Cc2cccc(C(F)(F)F)c2)sc1-c1ccc(C(N)=O)nc1,"cell-free assay, competition with immobilised ligand",1 µM,100
O=C(NCC1CCOCC1)c1n[nH]cc1NC(=O)c1c(F)cccc1F,"binding, competition with immobilised ligand",1 µM,68
O=C(N[C@H]1CCCCC/C=C\C2C[C@@]2(C(=O)O)NC(=O)[C@@H]2C[C@@H](Oc3ccncc3)CN2C1=O)OC1CCCC1 (some centres unmarked),"binding, competition with immobilised ligand",1 µM,79
O=C(NCCCN1CCOCC1)c1ccc(Nc2nccc(-c3cc4ccccc4s3)n2)cc1,"binding, competition with immobilised ligand",1 µM,91
C=CC(=O)N1CCC(C(=O)NCC(=O)N2CCN(c3nc(-c4cnc(N)nc4C(F)F)nc(N4CCOCC4)n3)CC2)CC1,"binding, competition with immobilised ligand",1 µM,87
CN(C)c1ncc(F)c(-c2cnn3ncccc23)n1,binding,1 µM,74
COc1cnc(Nc2cccc(S(N)(=O)=O)c2)nc1N1CCN(c2ccccc2)CC1,"binding, competition with immobilised ligand",1 µM,100
O=C(Nc1ccc(Oc2ccc(F)cc2)cc1)N1CCc2ncccc2[C@H]1c1ccc(F)cc1,"cell-free assay, competition with immobilised ligand",1 µM,70
F[C@@H]1CCN(c2nccc(-c3cnn4ncccc34)n2)C1,binding,1 µM,100
O=S(=O)(NC1CCC(c2cc(F)ccc2F)(S(=O)(=O)c2ccc(Cl)cc2)CC1)C(F)(F)F (centres unmarked),"cell-free assay, competition with immobilised ligand",1 µM,93
c1cnn2ncc(-c3ccnc(N4CCC45COC5)n3)c2c1,binding,1 µM,71
CO[C@@H](C)c1c(Nc2ccc([C@@H](N(C)C(=O)C3CCS(=O)(=O)CC3)C(F)(F)F)cc2)cnc2cc(Cl)nn12,"cell-free assay, competition with immobilised ligand",1 µM,81
Cc1cnc(Nc2ccc(C(=O)N3CCC(N4CCCC4)CC3)cc2)nc1-c1cc2ccccc2s1,"binding, competition with immobilised ligand",1 µM,46
CN(c1nccc(-c2cnn3ncccc23)n1)C1CC1,binding,1 µM,100
